The data set is described as follows: Toxicity liver stage against HepG2, at 10uM. Conditions: human, HepG2-A16-CD81EGFP cells; read-out: INHIBITION
The arrangement: test concentration 10 uM, cell line HepG2-A16-CD81EGFP. In kind it is cell-based. In short, it runs like this: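 Uninfected HepG2-A16-CD81EGFP cells, 3 × 10^3 per well, 1536-well, plated on prespotted compound at 10 μM final, parasite-free screening media added to match infected plates; puromycin 10 μM positive, DMSO 0.5% negative; run in parallel with 48 h PbLuc assay at 37 °C, 5% CO2; viability by CellTiter-Glo luminescence, normalized to controls.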
Consider `c1ccc(CCCN2CC[C@H](c3nnc(-c4cccnc4)o3)C2)cc1`, for which the cytotoxicity at 10 µM is -6.1%.
With `Cc1nn(C)cc1C1CC(=O)Nc2c1cnn2C` (stereo unspecified), the cytotoxicity at 10 µM worked out at 2.8%.
In the case of `O=C(c1cnn2c1OCCC2)N1CCC(Cc2ccccc2)CC1` it was 0.524%; in that of `CS(=O)(=O)N1CCN(C(=O)c2cccc(Cl)c2)CC2(CNC(=O)C2)C1` (stereo unspecified), 6.86%.
On to `COCC1CN(CC2CC2)Cc2ncn(CC3CC3)c21` (stereo unspecified), for which the cytotoxicity at 10 µM came to 4.42%.
In the case of `CCOC[C@@H]1CC[C@H]2[C@H](CCN2C(=O)c2ccncc2F)O1` it was -2.86%.
Take `CCOCCCNC(=O)c1nnn(Cc2ccccc2)c1OC`: the cytotoxicity at 10 µM is 9.32%.
Take `O=C(c1noc2c1CCCC2)N1CCCC(c2nccs2)C1` (stereo unspecified): the cytotoxicity at 10 µM was -2.66%.
Regarding `COc1ccc2c(c1)C(=O)NC1(CC2)CCN(Cc2ccc(F)cc2)C1` (stereo unspecified), the cytotoxicity at 10 µM was 8.16%.
On to `COCCN1CCCC(c2nc(C)n3c(C)c(C)sc23)C1` (stereo unspecified), for which the cytotoxicity at 10 µM is -21.5%.
In the case of `Cc1c(C2CCCN(C(=O)OC(C)(C)C)C2)n2c(nc1=O)CCC2` (stereo unspecified), the cytotoxicity at 10 µM is -16%.
For `CNC(=O)C1(c2cnccn2)CCCN1C(=O)c1ccccc1F` (stereo unspecified), the cytotoxicity at 10 µM was -17.1%.
`CNC(=O)C1(c2cnccn2)CCCN1C(=O)c1cccc(C)n1` (stereo unspecified): the cytotoxicity at 10 µM was -18.6%.
With `O=C(c1cncc(Br)c1)N1CCC(O)(Cn2ccc3ccncc32)CC1`, the cytotoxicity at 10 µM was 2.44%.
On to `Cc1ccc2nc(C3CCCN(CC(C)C)C3)nc(O)c2c1` (stereo unspecified), for which the cytotoxicity at 10 µM was found to be 5.48%.
As to `O=C(CCc1nc(-c2cccnc2)no1)N(CC1CCOC1)C1CC1` (stereo unspecified), the cytotoxicity at 10 µM is 10.8%.
On to `N#CCCCS(=O)(=O)NC1(c2cccc(Cl)c2)CC1`, for which the cytotoxicity at 10 µM was -1.39%.
For `O=C(COc1ccc(Br)cc1F)Nc1cn[nH]c1`, the cytotoxicity at 10 µM is -24.1%.
Take `CCSCCC(=O)NCc1cnn(-c2ccc(F)cc2F)c1`: the cytotoxicity at 10 µM was -5.61%.
Then `COc1cc2c(cc1OC)CN(C(=O)NC(C)c1nncn1C)CC2` (stereo unspecified), with -4.54%; and `NC(=O)CCNC(=O)NCC1(c2ccccc2Cl)CCC1`, with -53.1%; and `COc1cccc(CN(C)C(=O)CN2CCN(CCO)CC2)c1`, with 12.3%.
In the case of `O=C1CCCN1Cc1nnc2n1CCN(Cc1ccco1)C2` it was 0.686%.
Then `CCS(=O)(=O)N1CCN(CCOC)c2ncccc2C1`, with 4.37%; and `CCCS(=O)(=O)N1CC[C@H]2O[C@H](c3nnc(C)o3)CC[C@H]21`, with -77.4%.
For the compound `CCOCC1CN(S(=O)(=O)C2CC2)Cc2cnn(C)c21` (stereo unspecified), the cytotoxicity at 10 µM was -66.8%.
As for `O=C(NCC1Cn2nnc(-c3ccsc3)c2CO1)c1ccc[nH]1` (stereo unspecified), the cytotoxicity at 10 µM turned out to be 2.28%.
Then `CCO[C@H]1CN(C(=O)c2ccnnc2)[C@@H]2COC[C@H]12`, with 0.403%.
As to `Cn1ccnc1CN1CC[C@@H](NS(C)(=O)=O)[C@@H]1Cc1cccnc1`, the cytotoxicity at 10 µM amounted to 8.54%.
In the case of `CN(C)C[C@@H]1CN(C(=O)Cc2ccc3ccccc3c2)C[C@@H]1CO` it was -8.4%; in that of `COc1ccc2nc(O)c(CN(C)Cc3ncc[nH]3)cc2c1`, 0.55%.
Consider `O=C(O)C1(n2ccnc2)CCN(Cc2ccc3occc3c2)CC1`, for which the cytotoxicity at 10 µM was -4.31%.
Regarding `Cc1ccc(CCNC(=O)Cn2nc(C)n(Cc3ccccc3)c2=O)o1`, the cytotoxicity at 10 µM was 1.33%.
For `Cc1cc(CN2CCN(CC3CC3)[C@@H]3CS(=O)(=O)C[C@@H]32)cc(C)c1O`, the cytotoxicity at 10 µM stood at 2.78%.
Take `O=C(c1cccc(-n2cccn2)c1)N1CCCOC(CN2CCCC2)C1` (stereo unspecified): the cytotoxicity at 10 µM was -7.33%.
Turning to `NC(=O)CCNC(=O)C1(N2CCCCC2)Cc2ccccc2C1`, the cytotoxicity at 10 µM was -8.56%.
For `Cc1c(CN2CCC(C(=O)O)(n3cccn3)CC2)oc2ccccc12`, the cytotoxicity at 10 µM was -2.67%.
Consider `CCN1CCC2(CCC1=O)CN(c1nccc(N)n1)CCN2C` (stereo unspecified), for which the cytotoxicity at 10 µM came out at 0.562%.
With `CC(=O)c1cc(CN2C[C@@H](N(C)C)[C@H](C(C)C)C2)cs1`, the cytotoxicity at 10 µM came to 0.305%.
Regarding `COc1cccc(C(=O)N2C[C@@H](C(=O)O)[C@H](c3ccccc3C)C2)c1`, the cytotoxicity at 10 µM is 0.291%.
In the case of `Cc1oc(-c2cccc(F)c2F)nc1CN(CCO)C(C)C` it was -15.2%.
With `CC(CO)CN(Cc1ccccc1)C(=O)c1csc(CN(C)C)n1` (stereo unspecified), the cytotoxicity at 10 µM was -8.69%.
In the case of `Cc1cccnc1CN1CCN(C(=O)c2cc(Cl)c[nH]c2=O)CC1` it was 6.22%; in that of `OC(CNc1ncnc2c1CCNCC2)C(F)(F)F` (stereo unspecified), -4.92%; in that of `CCCC(C)CN1CCC(n2cc(CCCO)nn2)CC1` (stereo unspecified), 3.22%.
On to `OC1(CN2CCCC2)CCCN(Cc2ccc(F)cc2Cl)C1` (stereo unspecified), for which the cytotoxicity at 10 µM stood at 20.9%.
`CN(Cc1nccs1)c1nc(-c2ccccn2)nc2c1CCNCC2`: the cytotoxicity at 10 µM was -14%.
As for `Cc1nc2n(n1)CC(NCc1cc(Cl)c3c(c1)OCCO3)CC2` (stereo unspecified), the cytotoxicity at 10 µM was -6.14%.
In the case of `CCn1ccnc1CN1CCCN(C(=O)c2scnc2C)CC1` it was -7.77%.
Regarding `CC(C)c1nnc2n1CCN(CCC(=O)N1CCc3ccccc31)C2`, the cytotoxicity at 10 µM is -21.1%.
With `Cc1cnn(CC2CCCN2Cc2nnc(C3CC3)n2C)c1` (stereo unspecified), the cytotoxicity at 10 µM is -12.2%.
With `CCn1ccnc1CN1CCCN(C(=O)Cc2ccccc2C)CC1`, the cytotoxicity at 10 µM was -1.99%.
With `O=C(Cc1ccccn1)N1CCN(C(=O)CC2CCCCC2)CC1`, the cytotoxicity at 10 µM was found to be 5.35%.
As for `CCC(C)C(=O)NCc1ccc(-n2cncn2)nc1` (stereo unspecified), the cytotoxicity at 10 µM was 8.85%.
In the case of `Cc1ccc(C)c(NC(=O)C(C)N2CCCN(c3nccs3)CC2)c1` (stereo unspecified) it was -19.8%; in that of `CCCC(=O)N1CCc2c(CNS(C)(=O)=O)cncc2C1`, 4.36%; in that of `c1cnc(NC[C@H]2OC[C@@H]3CCN(Cc4ccsc4)C[C@@H]32)nc1`, -2.01%.
Then `CCN1CCC2(COCc3cnc(NCC4CC4)nc32)C1` (stereo unspecified), with -12.9%.
In the case of `COCC1CN(Cc2cccnc2)Cc2nnn(CC3CC3)c21` (stereo unspecified), the cytotoxicity at 10 µM is -0.0925%.
In the case of `COCC1CN(c2ccc(C)nn2)Cc2cnn(CC3CCOCC3)c21` (stereo unspecified) it was 4.62%; in that of `CN(C)c1cc(C2CCCNC2)ccn1` (stereo unspecified), -2.68%; in that of `Cn1cc(CN2C[C@@H]3COC[C@]3(C(=O)NCc3ccccn3)C2)cn1`, -1.07%.
With `Cc1ccc(CN2CCc3c(CN(C)C)n[nH]c3C2)s1`, the cytotoxicity at 10 µM was determined as 1.93%.
`O=C(C1=CC2(CCN(CCO)CC2)c2ccccc21)N1CCCC1`: the cytotoxicity at 10 µM was -1.16%.
As to `c1cncc(OCC2CC3(CCN(CC4CC4)CC3)CO2)c1` (stereo unspecified), the cytotoxicity at 10 µM was 4.95%.
Then `COCC1Cn2nnc(-c3cnn(C)c3)c2CN1Cc1ccoc1` (stereo unspecified), with 6.44%; and `COCCN1CCCn2c(nc(Cn3cncn3)cc2=O)C1`, with 3.39%.
In the case of `O=C(NCCn1nc(C2CCNC2)c2cccnc21)C1CC1` (stereo unspecified), the cytotoxicity at 10 µM was -25.8%.
As to `CCN1CC[C@]2(CN(Cc3nccs3)C[C@H]2c2ccccc2)C1=O`, the cytotoxicity at 10 µM is 4.89%.
As for `COCCN1C[C@@H](C)[C@@]2(COCCN(C(=O)c3ccno3)C2)C1`, the cytotoxicity at 10 µM was determined as 7.4%.
Take `Cn1ccc(C(=O)NC2CCC23CCN(C(=O)c2ccncc2)CC3)c1` (stereo unspecified): the cytotoxicity at 10 µM is -9.84%.

For the origin of these results see ChEMBL document CHEMBL4513216, “Probing the Open Global Health Chemical Diversity Library for Multistage-Active Starting Points for Next-Generation Antimalarials” (ACS Infect Dis, 2020).
